Experimental data from ChEMBL document CHEMBL6182829, “Developing peptide-based fusion inhibitors as an antiviral strategy utilizing coronin 1 as a template” (RSC Med Chem, 2025).
Activity calls are given as the source filed them. The calls are words filed in the database; no cut-off is given here. Where a SMILES comes first, the peptide text is derived from it.

Key:
Lipid bilayer [1] = test: Inhibition of PEG-induced DOPC/DOPE/DOPG/CH (40/30/10/20 mol%) (20 CH) small unilamellar vesicles fusion assessed as content mixing at 1:100 compound: lipid concentration preincubated for 10 mins followed by PEG addition by spectrofluorometric analysis
Outline: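 Content mixing by Tb3+/DPA complex fluorescence. Vesicles loaded with 8 mM TbCl3 or 80 mM DPA, external probe removed by gel filtration. Mixed 1:1 at 200 μM lipid; peptide 2 μM added 10 min before 6% (w/v) PEG, 37 °C. Normalised to co-encapsulated and detergent-treated samples.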

Lipid bilayer [2] = test: Inhibition of PEG-induced DOPC/DOPE/DOPG/CH (50/30/10/10 mol%) (10 CH) small unilamellar vesicles fusion assessed as content mixing at 1:100 compound: lipid concentration preincubated for 10 mins followed by PEG addition by spectrofluorometric analysis (reference value: 33 %)
Outline: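 Tb3+-loaded (8 mM TbCl3) and DPA-loaded (80 mM) SUVs, external probe removed by Sephadex G-75, mixed 1:1 at 200 μM total lipid in 10 mM TES, 100 mM NaCl, 1 mM EDTA, 1 mM CaCl2, pH 7.4, 37 °C; 2 μM peptide added 10 min before 6% (w/v) PEG; Tb/DPA fluorescence rise over time, normalized with detergent; inhibition relative to no-peptide control.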

inhibition (Lipid bilayer [1]): inactive | inhibition (Lipid bilayer [2]): 5%
Compound: CC[C@H](C)[C@H](NC(=O)[C@H](CC(C)C)NC(=O)[C@H](C)NC(=O)[C@@H](NC(=O)[C@H](Cc1ccccc1)NC(=O)[C@H](CCCCN)NC(=O)[C@@H]1CCCN1C(=O)[C@H](CC(N)=O)NC(=O)[C@@H](NC(=O)[C@H](C)NC(=O)[C@H](CS)NC(=O)[C@H](Cc1ccccc1)NC(=O)CNC(=O)[C@H](CO)NC(=O)[C@H](CC(=O)O)NC(=O)[C@H](Cc1c[nH]c2ccccc12)NC(=O)[C@@H](NC(=O)[C@@H](N)[C@@H](C)O)[C@@H](C)O)C(C)C)C(C)C)C(=O)N[C@@H](CS)C(=O)N[C@@H](CCC(=O)O)C(=O)N[C@@H](C)C(=O)N[C@@H](CO)C(=O)NCC(=O)O (H-TTWDSGFCAVNPKFVALICEASG-OH)
